# Assay results taken from PubChem BioAssay AID1216 (Sanford-Burnham Center for Chemical Genomics, 2008).
# Out of some 190,000 compounds screened, about 660 (0.35%) were called active. The sample holds actives, similar compounds and a random draw of the others, so the mix is not that of the screen.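 The calls were made as follows: active = activation factor of 2 or more at 20 µM; inactive = the rest.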
# Biological target: Mannose-6-phosphate isomerase (Homo sapiens) (UniProt P34949)
# Experiment: MPI activation at elevated mannose 6-phosphate – biochemical, fluorescence intensity, near-saturating mannose 6-phosphate, primary screen (AID 1216)
# Conditions: coupled PMI enzyme assay, resazurin fluorescence, 20 min; at 20 µM; hits give high values; 1 = untreated enzyme, 0 = substrate-free blank
# In short: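 Test system: human PMI in coupled enzyme assay; Input: PMI at 15 ng/mL final; Medium: HEPES buffer, pH 7.4; Schedule: 20 min incubation at room temperature; Technique: resorufin fluorescence at Ex 544/Em 590 nm; Compound: 20 µM single dose; Probe or stimulus: Near-saturating mannose-6-phosphate, 1.0 mM.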
# Chain of Mannose-6-phosphate isomerase (Homo sapiens) (P34949 whole entry, looked up): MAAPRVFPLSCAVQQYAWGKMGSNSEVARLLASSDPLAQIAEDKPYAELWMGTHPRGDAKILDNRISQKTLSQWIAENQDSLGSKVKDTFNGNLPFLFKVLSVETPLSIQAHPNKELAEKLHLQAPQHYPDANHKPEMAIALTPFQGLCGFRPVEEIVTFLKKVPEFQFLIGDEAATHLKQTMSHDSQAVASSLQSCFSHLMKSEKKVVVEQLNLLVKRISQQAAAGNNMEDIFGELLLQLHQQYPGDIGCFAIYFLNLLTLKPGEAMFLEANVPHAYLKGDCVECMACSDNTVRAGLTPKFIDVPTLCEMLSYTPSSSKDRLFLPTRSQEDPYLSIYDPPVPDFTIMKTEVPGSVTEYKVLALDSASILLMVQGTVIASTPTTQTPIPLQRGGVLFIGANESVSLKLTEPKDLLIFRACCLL
row,Compound,activation factor
1,Cc1ccc2nc(NCCCNC(=O)c3cnccn3)c(C#N)cc2c1,0.9 (inactive)
2,O=C(CNC(=O)c1cc(=O)[nH]c2ccccc12)Nc1ccc(F)c(F)c1,0.9 (inactive)
3,O=C(Nc1ccc([N+](=O)[O-])cc1)C1CC12CCC2 (stereo unspecified),1.1 (inactive)
4,CN1CCN(S(=O)(=O)c2cccc(C(=O)O)c2)CC1,1.1 (inactive)
5,O=C(NCc1ccccc1Cl)C1CCCO1 (stereo unspecified),1 (inactive)
6,Cc1cccc(C)c1NC(=S)N(Cc1cccnc1)Cc1ccccc1Cl,0.8 (inactive)
7,O=C(/C=C/c1ccc(Cl)c([N+](=O)[O-])c1)c1cccnc1,1.1 (inactive)
8,O=C(NCc1ccccc1Cl)C1CCC(CNc2c(N3CCCCC3)c(=O)c2=O)CC1 (stereo unspecified),1 (inactive)
9,O=c1[nH]cnc2c1c(-c1ccccc1)cn2-c1ccc(F)cc1,1 (inactive)
10,CS/C(=C\[N+](=O)[O-])Nc1ccc(C)cc1,1 (inactive)
11,O=C(O)c1ccc(N/N=C/c2ccc3ncccc3c2)cc1,2.3 (active)
12,COc1ccc(NC(=O)c2sc(N3CCOCC3)nc2-c2ccccc2)c(OC)c1,1 (inactive)
13,Cc1nc(C)c(-c2csc(NCCc3ccccc3)n2)s1,1 (inactive)
14,NC(=O)CC[C@@H]1NC(=O)[C@@H]2CCCN2C(=O)c2cc([N+](=O)[O-])cc(F)c2NCCC[C@@H](C(N)=O)NC1=O,1 (inactive)
15,Cc1nn(-c2ccc([N+](=O)[O-])cc2)c(N)c1-c1ccccc1,1 (inactive)
16,COC(=O)Cc1cc(=O)n(-c2nc3ccccc3s2)[nH]1,2 (active)
17,Cc1scc(C(=O)NNC(=S)NCc2ccccc2)c1C,1.1 (inactive)
18,Cn1cnnc1Sc1ccc(S(C)(=O)=O)cc1[N+](=O)[O-],0.9 (inactive)
19,COc1ccc(C2CC(c3cccs3)=NN2c2nc(C)c(C(C)=O)s2)cc1OC (stereo unspecified),2 (active)
20,CC1Cc2ccccc2N1C(=O)CSc1nnc(-c2ccc(S(=O)(=O)N3CCCC3)cc2)n1C (stereo unspecified),0.4 (inactive)
21,COc1ccc(Cc2nnnn2CC(=O)O)cc1,1.1 (inactive)
22,CO/N=C/c1cn(-c2ccc(Cl)cc2)nn1,1 (inactive)

row,Compound,activation factor
1,O=C(Nc1ccccc1N1CCN(C(=O)c2ccccc2)CC1)c1ccc2c(c1)OCO2,0.9 (inactive)
2,CCCCN=C1C([N+](=O)[O-])=CC=C2C1=NC1(CCCCC1)N2O,0.5 (inactive)
3,COc1ccc(N/N=C2/CCCCC2=O)cc1,2 (active)
4,COc1ccccc1NC(=S)N1CCN(C(c2ccccc2)c2ccccc2)CC1,1 (inactive)
5,Cc1ccc(N/N=C2\COC(C)(C)CC2=O)cc1,1.9 (inactive)
6,C/C(=N\NC(=S)NCc1ccccc1)C1CCCCC1,1.2 (inactive)
7,S=C(NC1CCCCC1)NN1CCOCC1,1.1 (inactive)
8,CC(C)(C)c1ccc(/C=C/C(=O)Nc2ncccn2)cc1,0.8 (inactive)
9,COCCn1c(C)cc(C2=NNC(=Nc3ccc(F)cc3)SC2)c1C,1.3 (inactive)
10,Cc1ccc(C2=NN(C(=O)COc3ncnc4ccccc34)C(c3ccco3)C2)cc1 (stereo unspecified),0.8 (inactive)
11,O=C(CCCn1c(=O)c2sccc2n(CC(=O)NCC2CCCO2)c1=O)NCc1ccco1 (stereo unspecified),0.9 (inactive)
12,CC(CCO)Nc1nc2c([nH]1)c(=O)n(C)c(=O)n2C (stereo unspecified),0.9 (inactive)
13,O=C(NN=C1CCC(=NNC(=O)c2cccnc2)CC1)c1cccnc1,2 (active)
14,COc1ccc(-c2c3c(=O)n(C)c(=O)n(C)c3cn2-c2cccc(OC)c2)cc1,1.2 (inactive)
15,Cc1nccn1CCC1CCCCN1C(=O)CCc1nnc(-c2ccsc2)o1 (stereo unspecified),0.9 (inactive)
16,CCC(=O)NC(=Nc1nc2ccccc2s1)NC(=O)CC,1.1 (inactive)
17,c1ccc2[nH]c(-c3nc4ccccc4[nH]3)nc2c1,1.1 (inactive)
18,COc1ccc2c(-c3ccccc3)cc(SCC(=O)N(C)C3CCS(=O)(=O)C3)nc2c1 (stereo unspecified),1.3 (inactive)
19,CCC(CC)C(=O)Nc1ccc(S(=O)(=O)Nc2nccs2)cc1,0.9 (inactive)
20,O=C(NNc1cc(Cl)ccc1Cl)c1cccnc1Cl,2 (active)
21,O=[N+]([O-])c1ccc(N2CCN(S(=O)(=O)c3ccccc3)CC2)cc1N1CCc2ccccc2C1,0.9 (inactive)
22,COc1ccc(C2CC(c3cccs3)=NN2c2ccccc2)cc1 (stereo unspecified),1.2 (inactive)

row,Compound,activation factor
1,CCOC(=O)C1=C(CN2CCCCCC2)NC(=O)NC1c1cccc([N+](=O)[O-])c1 (stereo unspecified),0.9 (inactive)
2,S=c1ccc2ccccc2[nH]1,2.8 (active)
3,Cc1cccc(N=C2NC(=O)/C(=C/c3cn(C)c4ccccc34)S2)c1,0.9 (inactive)
4,O=C(CSc1nnc(-c2ccc([N+](=O)[O-])cc2)o1)Nc1ccccn1,1 (inactive)
5,S=c1[nH]nc(Nc2ccccc2)s1,2 (active)
6,COc1ccccc1N(C)S(=O)(=O)c1ccc(Cl)c(C(=O)N2CCC(C(N)=O)CC2)c1,1.1 (inactive)
7,O=C(NNC1CC(=O)N(c2cccc(Cl)c2)C1=O)c1cccnc1 (stereo unspecified),1.2 (inactive)
8,CCNC(=S)NNC(=O)c1ccc2ncccc2c1,1 (inactive)
9,CCOC(=O)N1CCC(=NNC(N)=O)CC1,1 (inactive)
10,Cc1ccc(N2C(=O)C3CC3C2=O)cc1 (stereo unspecified),1 (inactive)
11,COc1ccccc1NC(=O)C1=C(C)Nc2nc3ccccc3n2C1c1cccs1 (stereo unspecified),1 (inactive)
12,CC(C)(C)C(=O)CSc1nc2ccccc2o1,0.9 (inactive)
13,S=c1[nH]nc(NCCc2ccccc2)s1,2.1 (active)
14,S=C(c1ccc(-c2ccccc2)o1)N1CCCCC1,0.9 (inactive)
15,COc1ccc(NC(=O)C(C)SCc2ccccc2)cc1 (stereo unspecified),1 (inactive)
16,CCOC(=O)C(CC)/C(C)=N\NC(=O)c1cccc(C)c1 (stereo unspecified),0.9 (inactive)
17,CC(=O)Nc1sc2c(c1C(c1cccc(F)c1)N1CCN(CCO)CC1)CCCC2 (stereo unspecified),1.1 (inactive)
18,OCC1(Cc2ccccc2C(F)(F)F)CCN(Cc2cccc3cnccc23)CC1,0.9 (inactive)
19,COc1ccc(/C=N/N=C2/C(=O)Nc3ccccc32)cc1O,1 (inactive)
20,Cc1c(-c2cccc(Cl)c2)nc2ccccc2c1C(=O)OCC(=O)N(C)C1CCS(=O)(=O)C1 (stereo unspecified),1 (inactive)
21,O=C(CO/N=C/c1ccccc1OC(F)F)NC1CCCC1,1.1 (inactive)
22,COc1cccc2cc(/C(C)=N/NC(=O)c3ccco3)oc12,1.1 (inactive)
